Shown are actives, neighbours in structure and some others; about 1.8% of the full set was active somewhere.
UBC9 SUMO inh = inhibitors of human SUMOylation (UBC9); inhibition, % at 35 µM; HTRF SUMOylation assay, SAE1/SAE2 + UBC9, in vitro; 290,000 compounds, 0.36% hits; P63279; in the data active = inhibition above about 50%, passing the limit was not always enough
TPT1 inhibitor = inhibitors of Candida albicans tRNA 2'-phosphotransferase TPT1 | recombinant caTPT1, FP RNA substrate dephosphorylation | inhibition, % at 5 µM | 300,000 compounds, 0.81% hits | AID 1962;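 active = inhibition above the mean of all tested compounds plus 3 SD, set per screening campaign, cut at about 24% in these data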;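 also: plate controls were DMSO alone for no effect and ferristatin control at 100 nM for full effect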
SENP1 FRET inh = blocks the human SENP1 SUMO protease catalytic domain; Q9P0U3; recombinant SENP1 catalytic domain, CyPet-SUMO1-YPet FRET cleavage; inhibition, % at 10 µM; 360,000 compounds, 0.21% hits; AID 624204;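 active = inhibition at least 30% at 10 µM, raw YFP signal under a set limit, fluorescence ratio 0.5 to 1.5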;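 also: 0% = enzyme with DMSO and 100% = no enzyme wells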
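System: Recombinant human SENP1 catalytic domain, His6-tagged | Incubation: Enzyme reaction for 50 min at room temperature, dark | Medium: Tris pH 8 with BME, BSA, NP40 and catalase | Also added: 25 nM SUMO1 FRET substrate | Compound: 10 µM single point, 0.5% DMSO | Measured by: FRET fluorescence in CFP and YFP emission channels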
Rpn11 block = Rpn11 (human) deubiquitinase inhibition; O00487; human 26S proteasome, Ub4-pepOG fluorescence polarization; 20S core pre-blocked with epoxomicin; calls only at 20 µM; 360,000 compounds, 0.59% hits; AID 588493;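 active = inhibition at 20 µM, scaled to each plate's controls, above about 33%, limit read from the data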
HNF4A DNA FP = change in binding of human HNF4 alpha to DNA; activity change, % at 10 µM; 360,000 compounds, 0.3% hits; HNF4a-FITC DNA binding, fluorescence polarization, 1 h; in the data active = activity change above about 30%, passing the limit was not always enough
CSN inh = blocks human CSN-mediated cullin deneddylation | AID 651999 | 360,000 compounds, 0.38% hits | Purified CSN, SCF-Nedd8-OG deneddylation, fluorescence polarization | Q92905 | inhibition, % at 12.5 µM;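 active = pattern-corrected inhibition above about 35%, with an unprinted fluorescence ratio check between 0.5 and 1.5, limit read from the data, passing the limit was not always enough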;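 also: 0% = enzyme with substrate and 100% = substrate without enzyme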
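Detection – fluorescence polarization · System – HEK293T-derived human Csn5 enzyme · Controls – substrate-only high control, full reaction low control · Timing – 90 min, room temperature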
TPT1 inh confirm = confirmation of Candida albicans TPT1 inhibitors; 2,400 compounds, 74% hits; shares compounds with TPT1 inhibitor; inhibition, % at 5 µM; AID 2149; recombinant caTPT1, fluorescence polarization, RNase T1 coupled;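 active = inhibition above the primary screen limit, the mean inhibition of all tested compounds plus 3 SD, cut at about 25% in these data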
RNase T1 inh = RNase T1 inhibition in TPT1 counter-screen; shares compounds with TPT1 inhibitor; RNase T1 cleavage, fluorescence polarization, 1536-well; inhibition, % at 5 µM; 2,400 compounds, 83% hits;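 active = inhibition above the solvent-only control well mean plus 3 SD, limit set per screening run, cut at about 23% in these data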;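 also: plate controls were DMSO wells with enzyme for no effect and wells without RNase T1 for full effect; inhibitors block cleavage so intact labeled substrate keeps polarization high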
Rpn11 inh conf = confirmation of human proteasome Rpn11 inhibitors; shares compounds with Rpn11 block; purified human 26S proteasome, Ub4-pepOG fluorescence polarization; proteasome pretreated with epoxomicin; inhibition, % at 20 µM; 1,900 compounds, 29% hits; AID 602318
MMP-2 counter-1 = blocks human MMP-2, flagging nonselective RPN11 hits. shares compounds with Rpn11 block. recombinant MMP-2, FRET peptide cleavage fluorescence. inhibition, % at 20 µM. 1,900 compounds, 4% hits. AID 602330;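 also: human MMP-2 activated beforehand with APMA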
Thrombin inh = counter-screen for RPN11 inhibitors: inhibition of bovine thrombin. shares compounds with Rpn11 block. bovine thrombin cleavage of Ub4-pepOG, fluorescence polarization. inhibition, % at 20 µM. 1,900 compounds, 13% hits. AID 602333;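 active = mean inhibition at least 40% at 20 µM, or signal 3 deviations below plate average, so some actives read negative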;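 also: plate controls were thrombin with DMSO for no effect and buffer wells lacking thrombin for full effect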
Target sequence (P00735 whole entry, looked up): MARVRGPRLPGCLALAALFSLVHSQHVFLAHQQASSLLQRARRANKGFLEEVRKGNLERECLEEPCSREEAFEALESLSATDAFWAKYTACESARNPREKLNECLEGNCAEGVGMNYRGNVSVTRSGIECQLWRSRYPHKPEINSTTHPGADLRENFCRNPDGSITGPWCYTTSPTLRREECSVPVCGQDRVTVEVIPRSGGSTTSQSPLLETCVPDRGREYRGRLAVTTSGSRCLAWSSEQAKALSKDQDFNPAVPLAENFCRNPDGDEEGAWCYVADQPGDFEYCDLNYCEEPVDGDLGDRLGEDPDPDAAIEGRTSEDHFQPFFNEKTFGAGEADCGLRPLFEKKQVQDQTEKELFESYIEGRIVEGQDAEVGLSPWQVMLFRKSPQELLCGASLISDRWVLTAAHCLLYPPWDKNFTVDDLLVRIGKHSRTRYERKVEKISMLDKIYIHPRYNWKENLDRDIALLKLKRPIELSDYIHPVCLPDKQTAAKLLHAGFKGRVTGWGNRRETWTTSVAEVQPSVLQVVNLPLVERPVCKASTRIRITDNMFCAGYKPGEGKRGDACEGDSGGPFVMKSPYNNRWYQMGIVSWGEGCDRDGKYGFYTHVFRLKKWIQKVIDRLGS
CSN5 deneddyl = validation of inhibitors of human CSN-mediated cullin deneddylation; shares compounds with CSN inh; Csn5 deneddylation of SCF-Nedd8OG, fluorescence polarization, 90 min; inhibition, % at 16.6 µM; 540 compounds, 62% hits; AID 720654; in the data active = inhibition above about 50%;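 also: 0% = DMSO with enzyme and 100% = no enzyme wells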
MMP-2 counter-2 = blocks human MMP-2 in a CSN deneddylation counter-screen; AID 720655; shares compounds with CSN inh; recombinant MMP-2, FRET substrate fluorescence, 60 min; 540 compounds, 33% hits; inhibition, % at 16.6 µM;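 active = corrected plate-normalized z-score of 5 or more, or -5 or less, or inhibition of 15% or more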;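 also: plate controls were DMSO wells with enzyme for no effect and buffer wells lacking MMP-2 for full effect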
Thrombin counter = thrombin (bovine) inhibition, counter-screen for CSN hits. shares compounds with CSN inh. bovine thrombin cleavage of Ub4-pepOG, fluorescence polarization. inhibition, % at 16.6 µM. 540 compounds, 49% hits;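 active = inhibition at or above a set limit, with a fluorescence interference ratio between 0.5 and a set maximum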
Active calls of the source: *; i = inactive; nt = not tested or not shown; + = active, no number. Rule as the data show it, unless noted: active = inhibition above about 40%; inactive = the rest.

SMILES	UBC9 SUMO inh	TPT1 inhibitor	SENP1 FRET inh	Rpn11 block	HNF4A DNA FP	CSN inh	TPT1 inh confirm	RNase T1 inh	CSN5 deneddyl	MMP-2 counter-2	Thrombin counter	others
O=C(CCN1C(=O)/C(=C\c2ccco2)SC1=S)Nc1ccc(C(=O)O)c(O)c1	nt	25*	4	+	-20	57*	11	15	72*	14	1	Rpn11 inh conf=23;MMP-2 counter-1=26;Thrombin inh=22
COc1cccc(C2C(C#N)=C(N)OC(C(C)(C)C)=C2C#N)c1 (stereo not given)	13	-4	-14	i	0	-2	nt	nt	nt	nt	nt
CC1=CN2C(=N)/C(=C/c3ccc([N+](=O)[O-])o3)C(=O)N=C2S1	-3	77*	16	nt	66*	102*	118*	118*	52*	10	92*
COc1cccc(/C=C/C(=O)OCC(=O)NCc2ccc(Cl)cc2)c1	29	-3	1	i	-3	3	nt	nt	nt	nt	nt
O=C1/C(=C\c2ccco2)CCC/C1=C\c1ccco1	52*	55*	-26	nt	62	39*	65*	72*	66*	6	53*
COC(=O)C(C)Sc1nnc(Cc2cc(=O)[nH]c(=O)[nH]2)n1-c1ccc(Cl)cc1 (stereo not given)	18	-12	20	i	-1	-9	nt	nt	nt	nt	nt
CCN(CC)S(=O)(=O)c1cccc(C(=O)N/N=C(\C)c2ccc(O)cc2O)c1	20	89*	-37	nt	27	37*	140*	129*	92*	-27*	79*
O=[N+]([O-])c1ccc2nc(N3CCCC3)sc2c1	-2	1	-10	i	2	1	nt	nt	nt	nt	nt
Nc1ccc(/C=C/C(=O)c2cccs2)cc1	11	78*	-24	nt	19	40*	96*	99*	72*	-16	32*
CCOC(=O)CC1C(=O)NCCN1c1nc2c(C)cccn2c(=O)c1/C=C1\SC(=S)N(CC(C)C)C1=O (stereo not given)	22	nt	nt	nt	nt	nt	nt	nt	nt	nt	nt
Cc1cccc(NC(=O)C2C3C=CC(O3)C2C(=O)O)c1C (stereo not given)	13	-2	1	i	-1	5	nt	nt	nt	nt	nt
CCOc1ccccc1/C=N/NC(=O)c1c(C)nc2ccc(Br)cn12	12	-1	-2	i	2	-3	nt	nt	nt	nt	nt
Cc1ccc2nc(/C(C#N)=C/c3ccc(-c4ccccc4C(=O)O)o3)[nH]c2c1	-8	133*	-24	nt	97*	76*	139*	132*	63*	-32*	68
Cc1c(N=C2N=C(NC(=O)NC(C)(C)C)c3ccccc32)c(=O)n(-c2ccccc2)n1C	16	2	-48	i	3	-1	nt	nt	nt	nt	nt

Assay outcomes as filed in PubChem.
